Values after ≈ are worked out from the molar mass of the structure shown.
Assays:
[1] = system: Mus musculus; assay: Maximum tolerated dose (MTD, po) in uninfected NMRI mice
[2] = system: Avian myeloblastosis virus; assay: In vitro inhibition of RNA dependent DNA polymerase of Avian myeloblastosis virus (AMV); format: functional; conditions: read-out: ED50
Method in brief: (§1)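 Reverse transcriptase activity assayed with poly(rA)·oligo(dT) or poly(rC)·oligo(dG) template-primer (20 μg/mL) and [³H]dTTP or [³H]dGTP substrate (20 μM, […]); inhibition read as loss of labelled nucleotide incorporation.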

[3] = system: Rauscher murine leukemia virus; assay: In vitro inhibition of RNA dependent DNA polymerase of Rauscher leukemia virus (RLV); format: functional; conditions: read-out: ED50
Method in brief: as §1

For CCC1(CC)CCC2=C(O1)c1ccccc1C(=O)C2=O, the MTD [1] was 2500 mg/kg and the EC50 [2] was 2 µg/mL (≈ 7.4 µM).

In the case of CCC1(C)CCC2=C(O1)c1ccccc1C(=O)C2=O (stereo unspecified), the MTD [1] is reported as 125 mg/kg and the EC50 [2] is reported as < 2 µg/mL.

For CC1(C)CCC2=C(O1)c1ccc(Cl)cc1C(=O)C2=O, the MTD [1] was >2500 mg/kg.

CC1(C)CCC2=C(O1)c1ccccc1C(=O)C2=O [LAPACHONE] was tested, and the MTD [1] was 1250 mg/kg, the EC50 [2] was < 2 µg/mL and the EC50 [3] was < 2 µg/mL.

Cc1ccc2c(c1)C(=O)C(=O)C1=C2OC(C)(C)CC1 was tested, and the MTD [1] was >2500 mg/kg.

O=C1C(=O)c2ccccc2C2=C1CCC1(CCCC1)O2 was tested, and the MTD [1] was >2500 mg/kg and the EC50 [2] was 3 µg/mL (≈ 11.2 µM).

COc1cc2c(cc1OC)C1=C(CCC(C)(C)O1)C(=O)C2=O was tested, and the MTD [1] was >1250 mg/kg and the EC50 [2] was 5 µg/mL (≈ 16.5 µM).

With O=C1C(=O)c2ccccc2C2=C1CCC(c1ccccc1)O2 (stereo unspecified) the MTD [1] was >2500 mg/kg and the EC50 [2] was < 2 µg/mL.

Work on O=C1C(=O)c2ccccc2C2=C1CCC1(CCCCCC1)O2 yielded an EC50 [2] of 15 µg/mL (≈ 50.6 µM).

O=C1C(=O)c2ccccc2C2=C1CCC1(CCCCC1)O2 was tested, and the MTD [1] was >2500 mg/kg and the EC50 [2] was 3 µg/mL (≈ 10.6 µM).

For CC1(c2ccccc2)CCC2=C(O1)c1ccccc1C(=O)C2=O (stereo unspecified), the MTD [1] was >2500 mg/kg, the EC50 [2] was 2 µg/mL (≈ 6.57 µM) and the EC50 [3] was 2 µg/mL (≈ 6.57 µM).

Reference: ChEMBL document CHEMBL1122715, “beta-Lapachone: synthesis of derivatives and activities in tumor models” (1984)
